Assay results from ChEMBL document CHEMBL1138216, “Design and synthesis of novel derivatives of the muscarinic agonist tetra(ethylene glycol)(3-methoxy-1,2,5-thiadiazol-4-yl) [3-(1-methyl-1,2,5,6-tetrahydropyrid-3-yl)-1,2,5-thiadiazol-4-yl] ether (CDD-0304): effects of structural modifications on the binding and activity at muscarinic receptor …” (J Med Chem, 2006).
Calls of active or inactive are those of the source. The rule behind the calls is not given here.

Columns and labels:
[1] = test system: Rattus norvegicus; experiment: Antipsychotic activity in sc dosed Sprague-Dawley rat assessed as ability to reverse apomorphine effect on prepulse inhibition of the startle response; assay type: functional, organism-based
Procedure, shortened: (§1)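 Male Sprague-Dawley rats, 250-300 g, habituated a day before. Drug in water or saline sc (1 mL/kg) 25 min, apomorphine 1.0 mg/kg 5 min pre-test; muscarinic agonists 0.1-3 mg/kg. Session of 15 each pulse-alone (120 dB, 100 ms) and pulse preceded 200 ms by 20 ms prepulse 12 dB above 70 dB background; 12 rats/group; %PPI calculated.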

[2] = molecular target: T1, Muscarinic acetylcholine receptor M1 (Homo sapiens, UniProt P11229); experiment: Inhibition of [3H](R)-QNB binding to human M1 receptor expressed in A9 L cells; assay type: cell-based, A9L
T1 sequence (P11229 whole entry): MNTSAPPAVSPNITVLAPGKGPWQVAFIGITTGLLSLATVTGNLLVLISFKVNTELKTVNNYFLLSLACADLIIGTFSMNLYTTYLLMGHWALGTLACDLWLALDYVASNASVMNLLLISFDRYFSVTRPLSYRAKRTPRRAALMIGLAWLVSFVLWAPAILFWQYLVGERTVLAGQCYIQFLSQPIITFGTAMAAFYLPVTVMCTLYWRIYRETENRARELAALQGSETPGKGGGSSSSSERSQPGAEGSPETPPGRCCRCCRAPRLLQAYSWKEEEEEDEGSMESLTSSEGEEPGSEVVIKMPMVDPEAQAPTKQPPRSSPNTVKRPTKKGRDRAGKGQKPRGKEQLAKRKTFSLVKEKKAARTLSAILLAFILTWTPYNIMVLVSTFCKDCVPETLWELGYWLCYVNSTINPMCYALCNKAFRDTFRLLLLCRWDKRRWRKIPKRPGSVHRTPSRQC

[3] = molecular target: Muscarinic acetylcholine receptor M1 (Homo sapiens, UniProt P11229, Q185E); assay type: functional, cell-based, L929
Chain of Muscarinic acetylcholine receptor M1 (Homo sapiens, UniProt P11229, Q185E) (P11229 whole entry Q185E): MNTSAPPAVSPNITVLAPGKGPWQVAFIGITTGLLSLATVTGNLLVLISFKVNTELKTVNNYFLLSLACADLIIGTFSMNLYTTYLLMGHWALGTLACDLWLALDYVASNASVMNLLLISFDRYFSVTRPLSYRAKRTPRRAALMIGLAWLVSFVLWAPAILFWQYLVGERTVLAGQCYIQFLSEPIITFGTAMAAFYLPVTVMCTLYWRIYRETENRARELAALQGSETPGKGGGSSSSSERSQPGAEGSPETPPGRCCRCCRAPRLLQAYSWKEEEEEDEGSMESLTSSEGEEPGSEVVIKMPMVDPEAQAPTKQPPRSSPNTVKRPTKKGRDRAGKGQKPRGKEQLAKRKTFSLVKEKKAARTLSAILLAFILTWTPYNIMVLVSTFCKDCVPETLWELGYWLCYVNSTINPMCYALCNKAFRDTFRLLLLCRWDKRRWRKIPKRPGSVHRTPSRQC

[4] = molecular target: T2, Muscarinic acetylcholine receptor M4 (Homo sapiens, UniProt P08173); experiment: Activity at human M4 receptor assessed as inhibition of forskolin-stimulated cAMP accumulation; assay type: functional
T2 sequence (P08173 whole entry): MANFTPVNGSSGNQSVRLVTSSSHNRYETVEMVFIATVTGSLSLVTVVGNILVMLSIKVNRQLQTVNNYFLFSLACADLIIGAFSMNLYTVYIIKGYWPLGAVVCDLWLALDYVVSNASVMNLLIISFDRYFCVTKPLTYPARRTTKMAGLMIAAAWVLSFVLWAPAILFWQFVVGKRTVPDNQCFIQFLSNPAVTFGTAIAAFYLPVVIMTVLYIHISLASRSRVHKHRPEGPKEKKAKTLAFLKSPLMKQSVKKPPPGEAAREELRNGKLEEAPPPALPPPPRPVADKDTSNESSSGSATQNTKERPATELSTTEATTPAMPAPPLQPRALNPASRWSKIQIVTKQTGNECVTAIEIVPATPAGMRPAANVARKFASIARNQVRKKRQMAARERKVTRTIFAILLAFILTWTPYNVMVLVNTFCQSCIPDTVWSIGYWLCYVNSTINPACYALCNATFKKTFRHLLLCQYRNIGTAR

[5] = molecular target: Muscarinic acetylcholine receptor M3 (Homo sapiens, UniProt P20309); experiment: Antagonist activity at human M3 receptor assessed as inhibition of carbachol […]; conditions: read-out: pA2 (converted)
Chain of Muscarinic acetylcholine receptor M3 (P20309 whole entry): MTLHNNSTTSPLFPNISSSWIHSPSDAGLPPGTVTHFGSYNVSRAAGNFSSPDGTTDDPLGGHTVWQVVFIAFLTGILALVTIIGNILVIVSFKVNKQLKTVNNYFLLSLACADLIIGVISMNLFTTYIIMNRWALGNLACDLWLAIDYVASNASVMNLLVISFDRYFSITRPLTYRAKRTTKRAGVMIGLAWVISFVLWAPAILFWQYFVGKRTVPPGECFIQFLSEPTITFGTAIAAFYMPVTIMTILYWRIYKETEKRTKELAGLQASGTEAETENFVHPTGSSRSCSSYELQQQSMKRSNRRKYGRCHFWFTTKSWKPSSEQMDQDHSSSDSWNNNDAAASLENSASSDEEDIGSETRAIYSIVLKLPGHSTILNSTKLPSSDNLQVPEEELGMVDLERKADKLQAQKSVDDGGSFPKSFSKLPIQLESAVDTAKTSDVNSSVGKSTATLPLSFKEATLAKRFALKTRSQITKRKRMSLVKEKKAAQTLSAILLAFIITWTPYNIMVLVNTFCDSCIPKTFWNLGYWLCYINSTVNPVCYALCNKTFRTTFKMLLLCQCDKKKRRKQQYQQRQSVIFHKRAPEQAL

[6] = molecular target: T3, Muscarinic acetylcholine receptor M1/M5 chimeric protein (Homo sapiens, UniProt P08912+P11229); experiment: Inhibition of [3H](R)-QNB binding to human M1/M5(o3) chimeric receptor expressed in A9 L cells; assay type: cell-based, A9L
T3 sequence (P11229 whole entry): T1 sequence (P11229 whole entry)
T3 sequence (P08912 whole entry): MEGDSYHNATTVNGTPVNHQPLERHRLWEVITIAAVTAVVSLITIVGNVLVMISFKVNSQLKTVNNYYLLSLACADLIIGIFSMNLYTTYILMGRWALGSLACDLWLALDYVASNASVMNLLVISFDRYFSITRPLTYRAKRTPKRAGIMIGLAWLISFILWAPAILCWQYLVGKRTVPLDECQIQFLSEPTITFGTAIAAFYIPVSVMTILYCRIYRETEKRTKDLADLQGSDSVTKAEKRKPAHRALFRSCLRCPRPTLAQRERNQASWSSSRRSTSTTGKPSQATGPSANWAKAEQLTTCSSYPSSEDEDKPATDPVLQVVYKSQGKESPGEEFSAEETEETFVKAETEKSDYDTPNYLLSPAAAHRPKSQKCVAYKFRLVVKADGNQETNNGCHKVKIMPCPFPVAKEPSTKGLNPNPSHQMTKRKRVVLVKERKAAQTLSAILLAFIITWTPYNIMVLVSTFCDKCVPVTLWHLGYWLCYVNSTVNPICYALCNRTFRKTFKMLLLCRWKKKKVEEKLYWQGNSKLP

[7] = test system: Rattus norvegicus; experiment: Antipsychotic activity in Sprague-Dawley rat assessed as ability to reverse apomorphine effect on prepulse inhibition of the startle response at 3 mg/kg, sc; assay type: functional, organism-based; design: dose 3 mg/kg; procedure, shortened: as §1

CCCCCCOc1nsnc1C1=CCCN(C)C1 [XANOMELINE]
Activity [1]: inactive

COc1nsnc1OCCOCCOCCOCCOc1nsnc1C1=CCCN(C)C1
Ki [2]: 50.1 nM | EC50 [3]: 251 nM | IC50 [4]: 12.6 nM | Kb [5]: 158 nM | Ki [6]: 126 nM | Activity [7]: Active
